Test results reported in PMC5055850 (Bioorganic & medicinal chemistry, 2016).

Legend:
Type in all cases: cell-based
mouse Fpr2 = target: T1, mouse Fpr2 (Mus musculus, UniProt O88536); assay: Ca2+ flux assay in mFpr2-RBL cells
T1 sequence (O88536 1-351): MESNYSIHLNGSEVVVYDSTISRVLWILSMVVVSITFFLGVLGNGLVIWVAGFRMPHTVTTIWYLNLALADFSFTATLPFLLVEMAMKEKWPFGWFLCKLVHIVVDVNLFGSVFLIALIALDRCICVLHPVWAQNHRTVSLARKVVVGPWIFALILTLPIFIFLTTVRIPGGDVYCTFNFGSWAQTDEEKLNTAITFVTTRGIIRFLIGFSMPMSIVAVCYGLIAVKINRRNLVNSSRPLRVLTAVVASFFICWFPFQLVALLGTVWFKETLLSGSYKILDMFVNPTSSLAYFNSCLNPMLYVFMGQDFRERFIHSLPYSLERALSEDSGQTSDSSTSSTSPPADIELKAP
Method in brief: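 RBL-2H3 cells stably expressing mouse Fpr2, grown in DMEM with 20% FBS, 10 mM HEPES and G418. Fluo-4 AM loaded (1.25 µg/mL final, 30 min, 37 °C, dark) in HBSS− with HEPES, then resuspended in HBSS with HEPES at 2 × 10^5 cells/well. Fluorescence (485/538 nm) read every 5 s for 240 s at room temperature. Peak rise over baseline was taken and EC50 fitted from 5–6-point curves. Mean of three experiments.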

[1] = test system: mouse polymorphonuclear neutrophils (mPMN); assay: Ca2+ flux assay in mouse neutrophils
Method in brief: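 Neutrophils taken from BALB/c mouse tibia and femur bone marrow. Isolated on a 45/50/55/62/81% Percoll gradient (1600g, 30 min, 10 °C), then Histopaque 1119 to remove red cells, and kept in HBSS−. Ca2+ fluorescence (485/538 nm) monitored every 5 s for 240 s at room temperature after compound addition. Maximal change over baseline normalized to 5 nM WKYMVm. EC50 from 5–6-point nonlinear regression, three independent experiments.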

human neutrophils = assay: Cell migration; conditions: Neutrophil, 1 h, read-out: EC50 in migration assay
Method in brief: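 Human neutrophils at 2 × 10^6 cells/mL in HBSS with 2% FBS, placed above a 5.0 µm polycarbonate membrane. Lower wells held test compound, DMSO (negative control) or 1 nM fMLF (positive control). Migration ran 60 min at 37 °C, 5% CO2. Migrated cells counted by ATP luminescence against neutrophil standard curves and expressed as % of spontaneous migration. EC50 from 5–6-point nonlinear fits; mean ± SD, three donors.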

FPR1 = target: T2, FPR1 (Homo sapiens, UniProt P21462); assay: Ca2+ flux assay in FPR1-HL60 cells
T2 sequence (P21462 1-350): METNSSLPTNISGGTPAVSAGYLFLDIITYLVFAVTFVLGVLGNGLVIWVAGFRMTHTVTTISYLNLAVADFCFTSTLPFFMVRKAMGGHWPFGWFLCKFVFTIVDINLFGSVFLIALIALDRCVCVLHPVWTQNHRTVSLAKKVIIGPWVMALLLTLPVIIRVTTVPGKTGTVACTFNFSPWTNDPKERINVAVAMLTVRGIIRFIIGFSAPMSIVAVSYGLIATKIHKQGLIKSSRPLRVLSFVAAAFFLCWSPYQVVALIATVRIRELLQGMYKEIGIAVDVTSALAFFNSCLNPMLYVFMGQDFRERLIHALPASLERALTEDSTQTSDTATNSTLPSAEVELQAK
Method in brief: (§1)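 FPR1-, FPR2- or FPR3-transfected HL-60 cells grown in RPMI 1640 with 10% heat-inactivated FCS, 10 mM HEPES and G418 (1 mg/mL). Cells loaded with Fluo-4 AM (1.25 µg/mL final) for 30 min at 37 °C in the dark, then 2 × 10^5 cells/well. Fluorescence (ex 485/em 538 nm) read every 5 s for 240 s at room temperature. Peak rise over baseline normalized to 5 nM fMLF (FPR1) or 5 nM WKYMVm (FPR2, FPR3). EC50 from 5–6-point nonlinear fits, three independent experiments.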

FPR2 = target: T3, FPR2 (Homo sapiens, UniProt P25090); assay: Ca2+ flux assay in FPR2-HL60 cells
T3 sequence (P25090 1-351): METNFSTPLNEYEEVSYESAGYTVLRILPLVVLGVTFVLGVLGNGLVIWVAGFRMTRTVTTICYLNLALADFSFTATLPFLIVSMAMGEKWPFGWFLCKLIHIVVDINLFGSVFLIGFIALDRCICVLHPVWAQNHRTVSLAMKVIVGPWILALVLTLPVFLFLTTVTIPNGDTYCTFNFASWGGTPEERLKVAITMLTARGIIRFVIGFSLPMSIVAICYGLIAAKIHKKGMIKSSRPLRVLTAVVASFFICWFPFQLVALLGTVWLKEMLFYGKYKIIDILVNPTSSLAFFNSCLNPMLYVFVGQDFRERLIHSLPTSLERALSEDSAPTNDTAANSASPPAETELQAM
Method in brief: as §1

mouse Fpr1 = target: T4, mouse Fpr1 (Mus musculus, UniProt P33766); assay: Ca2+ flux assay in mFpr1-RBL cells
T4 sequence (P33766 1-364): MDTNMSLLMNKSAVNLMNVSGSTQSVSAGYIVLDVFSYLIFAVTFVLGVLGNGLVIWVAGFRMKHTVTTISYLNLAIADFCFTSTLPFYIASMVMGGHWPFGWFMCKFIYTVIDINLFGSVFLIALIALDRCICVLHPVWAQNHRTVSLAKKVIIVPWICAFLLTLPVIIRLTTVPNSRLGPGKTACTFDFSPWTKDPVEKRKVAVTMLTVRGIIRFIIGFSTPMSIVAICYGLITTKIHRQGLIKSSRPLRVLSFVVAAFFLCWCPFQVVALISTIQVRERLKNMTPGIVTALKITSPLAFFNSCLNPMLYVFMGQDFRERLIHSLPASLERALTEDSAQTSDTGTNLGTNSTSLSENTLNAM
Method in brief: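 RBL-2H3 cells carrying mouse Fpr1 were grown in DMEM with 20% FBS, 10 mM HEPES and G418 (250 µg/ml). Cells were loaded with Fluo-4 AM (1.25 µg/mL final, 30 min, 37 °C, dark) and plated at 2 × 10^5 cells/well. Fluorescence (485/538 nm) was read every 5 s for 240 s at room temperature after compound addition. Maximal rise over baseline normalized to 5 nM WKYMVm. EC50 from 5–6-point nonlinear fits, three experiments.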

FPR3 = target: T5, FPR3 (Homo sapiens, UniProt P25089); assay: Ca2+ flux assay in FPR3-HL60 cells
T5 sequence (P25089 1-353): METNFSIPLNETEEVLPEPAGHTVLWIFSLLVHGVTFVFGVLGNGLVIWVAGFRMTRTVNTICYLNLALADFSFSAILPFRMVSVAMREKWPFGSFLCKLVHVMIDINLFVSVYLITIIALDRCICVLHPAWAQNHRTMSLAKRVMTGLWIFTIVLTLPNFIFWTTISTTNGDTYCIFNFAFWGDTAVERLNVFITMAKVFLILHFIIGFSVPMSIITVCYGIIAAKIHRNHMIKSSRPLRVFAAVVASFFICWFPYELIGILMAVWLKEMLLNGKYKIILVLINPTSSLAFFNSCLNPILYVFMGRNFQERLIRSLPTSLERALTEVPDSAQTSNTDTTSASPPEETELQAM
Method in brief: as §1

[2] = test system: human polymorphonuclear neutrophils (hPMN); assay: Ca2+ flux assay in human neutrophils; conditions: Homo sapiens, Polymorphonuclear neutrophil, read-out: hPMN EC50
Method in brief: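 Neutrophils from healthy donors' blood, purified by dextran sedimentation, Histopaque 1077 gradient and hypotonic red-cell lysis (>95% pure, >98% viable). Cells in HBSS− with 10 mM HEPES were loaded with Fluo-4 AM (1.25 µg/mL final) for 30 min at 37 °C, then plated at 2 × 10^5 cells/well. Fluorescence (485/538 nm) read every 5 s for 240 s at room temperature. Peak change normalized to 5 nM fMLF. EC50 from 5–6-point nonlinear regression, three experiments.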

[3] = % of the response induced by 5 nM WKYMVm

For `COc1ccc(Nc2c(-c3ccn(C)n3)c(C)nn(CC(=O)Nc3ccc(Br)cc3)c2=O)cc1` [Compound 27b, N-(4-Bromophenyl)-2-[5-(4-methoxyphenylamino)-3-methyl-4-(1-methyl-1H-pyrazol-3-yl)-6-oxo-6H-pyridazin-1-yl]acetamide], the EC50 (mouse Fpr2) was 18300 ± 3800 nM, the “mFpr2-RBL Efficacy” value (mouse Fpr2; [3]) was 35% and the “mPMN Efficacy” value [1, 3] was 80%. The EC50 ([1]; Mus musculus, Polymorphonuclear neutrophil, read-out: mPMN EC50) was 6000 ± 1900 nM, the EC50 (human neutrophils) was 450 ± 170 nM and the EC50 (FPR1) was 4000 ± 890 nM. For the same compound, the Emax (FPR1; read-out: FPR1-HL60 Efficacy) was 115%, the EC50 (FPR2; FPR2-HL60 EC50, Ca2+ flux, HL-60 cells transfected with FPR2) was 35 ± 100 nM and the Emax (FPR2; read-out: FPR2-HL60 Efficacy) was 120%. The EC50 (mouse Fpr1) was 18500 ± 4100 nM, the “mFpr1-RBL Efficacy” value (mouse Fpr1; [3]) was 25% and the EC50 (FPR3) was 670 ± 220 nM. The “FPR3-HL60 Efficacy” value (FPR3; [3]) was 110% and the EC50 [2] was 300 ± 44 nM.
